# In ChEMBL document CHEMBL1152490, “SAR study of clubbed [1,2,4]-triazolyl with fluorobenzimidazoles as antimicrobial and antituberculosis agents” (Eur J Med Chem, 2009):
# Tests used:
# [1] = system: Mycobacterium tuberculosis; test: Antitubercular activity against Mycobacterium tuberculosis H37Rv at 6.25 […] by microplate alamar blue assay; assay type: functional
# How it was run: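 M. tuberculosis H37Rv (ATCC 27294) in BACTEC 12B medium, primary screen by broth microdilution microplate Alamar Blue assay at a single concentration of […]. Fluorescent compounds were tested instead in the BACTEC 460 radiometric system.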
# [2] = system: Mycobacterium tuberculosis; test: Antitubercular activity against Mycobacterium tuberculosis H37Rv by microplate alamar blue assay; assay type: functional
# How it was run: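 Compounds active in the primary screen were retested at lower concentrations against M. tuberculosis H37Rv by microplate Alamar Blue assay. MIC taken as the lowest concentration giving a 95% fall in fluorescence relative to controls. Rifampin was the reference compound.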
# [3] = Cytotoxicity against african green monkey Vero C1008 cells at 6.25 to 50 µg/ml by neutral red uptake assay; assay type: cell-based; conditions: chlorocebus sabaeus
# Escherichia coli = test: Antimicrobial activity against Escherichia coli after 24 hrs by agar well diffusion assay; assay type: functional
# How it was run: (§1)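 Agar well diffusion with modifications, gentamycin as reference standard. Wells 10 mm in diameter punched in agar plates with a sterile steel borer. Strains were kept on agar medium. Compounds were dissolved and applied at 0.5% to 1.0%. Incubation at 24–28 °C for 24 h, then bacterial inhibition was scored.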
# [4] = system: Salmonella enterica subsp. enterica; test: Antimicrobial activity against Salmonella typhosa after 24 hrs by agar well diffusion assay; assay type: functional, Salmonella enterica subsp. enterica serovar Typhi
# How it was run: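 Agar well diffusion, modified; wells punched with a 10 mm sterile borer. Test compounds applied on impregnated sterile disks at concentrations of 0.5% to 1.0%, with gentamycin as reference standard. Plates incubated at 24–28 °C for 24 h, then bacterial inhibition scored.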
# Pseudomonas aeruginosa = test: Antimicrobial activity against Pseudomonas aeruginosa after 24 hrs by agar well diffusion assay; assay type: functional; how it was run: as §1
# Staphylococcus aureus = test: Antimicrobial activity against Staphylococcus aureus after 24 hrs by agar well diffusion assay; assay type: functional; how it was run: as §1
compound,measurement,setting,value
CO[C@H]1/C=C/O[C@@]2(C)Oc3c(C)c(O)c4c(O)c(c(/C=N/N5CCN(C)CC5)c(O)c4c3C2=O)NC(=O)/C(C)=C\C=C\[C@H](C)[C@H](O)[C@@H](C)[C@@H](O)[C@@H](C)[C@H](OC(C)=O)[C@@H]1C [RIFAMPIN],growth inhibition (GI),[1],96%
same,MIC,[2],0.015 µg/mL
Cc1ccccc1Cn1c(-c2ccc(-n3cncn3)cc2)nc2c(F)cc(F)cc21,Activity,[3],Non-toxic
same,inhibition zone (IZ),Escherichia coli,18 mm
same,inhibition zone (IZ),[4],14 mm
same,inhibition zone (IZ),Pseudomonas aeruginosa,21 mm
same,inhibition zone (IZ),Staphylococcus aureus,19 mm
same,MIC,[2],< 6.25 µg/mL
C#CCn1c(-c2ccc(-n3cncn3)cc2)nc2c(F)cc(F)cc21,Activity,[3],Non-toxic
same,inhibition zone (IZ),Escherichia coli,21 mm
same,growth inhibition (GI),[1],96%
same,inhibition zone (IZ),[4],24 mm
same,inhibition zone (IZ),Pseudomonas aeruginosa,23 mm
same,inhibition zone (IZ),Staphylococcus aureus,25 mm
same,MIC,[2],3.13 µg/mL
COc1cccc(Cn2c(-c3ccc(-n4cncn4)cc3)nc3c(F)cc(F)cc32)c1,Activity,[3],Non-toxic
same,inhibition zone (IZ),Escherichia coli,22 mm
same,growth inhibition (GI),[1],96%
same,inhibition zone (IZ),[4],21 mm
same,inhibition zone (IZ),Pseudomonas aeruginosa,22 mm
same,inhibition zone (IZ),Staphylococcus aureus,24 mm
same,MIC,[2],3.13 µg/mL
Fc1cccc(Cn2c(-c3ccc(-n4cncn4)cc3)nc3c(F)cc(F)cc32)c1,Activity,[3],Non-toxic
same,inhibition zone (IZ),Escherichia coli,22 mm
same,growth inhibition (GI),[1],96%
same,inhibition zone (IZ),[4],24 mm
same,inhibition zone (IZ),Pseudomonas aeruginosa,26 mm
same,inhibition zone (IZ),Staphylococcus aureus,29 mm
same,MIC,[2],0.36 µg/mL
CCn1c(-c2ccc(-n3cncn3)cc2)nc2c(F)cc(F)cc21,Activity,[3],Non-toxic
same,inhibition zone (IZ),Escherichia coli,16 mm
same,inhibition zone (IZ),[4],14 mm
same,inhibition zone (IZ),Pseudomonas aeruginosa,18 mm
same,inhibition zone (IZ),Staphylococcus aureus,23 mm
same,MIC,[2],< 6.25 µg/mL
Fc1cc(F)c2nc(-c3ccc(-n4cncn4)cc3)n(Cc3cccc(C(F)(F)F)c3)c2c1,Activity,[3],Non-toxic
same,inhibition zone (IZ),Escherichia coli,20 mm
same,inhibition zone (IZ),[4],18 mm
same,inhibition zone (IZ),Pseudomonas aeruginosa,21 mm
same,inhibition zone (IZ),Staphylococcus aureus,22 mm
same,MIC,[2],< 6.25 µg/mL
Cn1c(-c2ccc(-n3cncn3)cc2)nc2c(F)cc(F)cc21,Activity,[3],Non-toxic
same,inhibition zone (IZ),Escherichia coli,21 mm
same,inhibition zone (IZ),[4],19 mm
same,inhibition zone (IZ),Pseudomonas aeruginosa,26 mm
same,inhibition zone (IZ),Staphylococcus aureus,28 mm
same,MIC,[2],< 6.25 µg/mL
Fc1cc(F)c2nc(-c3ccc(-n4cncn4)cc3)n(Cc3ccccc3)c2c1,Activity,[3],Non-toxic
same,inhibition zone (IZ),Escherichia coli,15 mm
same,inhibition zone (IZ),[4],13 mm
same,inhibition zone (IZ),Pseudomonas aeruginosa,20 mm
same,inhibition zone (IZ),Staphylococcus aureus,19 mm
same,MIC,[2],< 6.25 µg/mL
C=CCn1c(-c2ccc(-n3cncn3)cc2)nc2c(F)cc(F)cc21,Activity,[3],Non-toxic
same,inhibition zone (IZ),Escherichia coli,23 mm
same,inhibition zone (IZ),[4],23 mm
same,inhibition zone (IZ),Pseudomonas aeruginosa,22 mm
same,inhibition zone (IZ),Staphylococcus aureus,20 mm
same,MIC,[2],< 6.25 µg/mL
N#CCn1c(-c2ccc(-n3cncn3)cc2)nc2c(F)cc(F)cc21,Activity,[3],Non-toxic
same,inhibition zone (IZ),Escherichia coli,24 mm
same,growth inhibition (GI),[1],96%
same,inhibition zone (IZ),[4],20 mm
same,inhibition zone (IZ),Pseudomonas aeruginosa,26 mm
same,inhibition zone (IZ),Staphylococcus aureus,27 mm
same,MIC,[2],1.56 µg/mL
GENTAMICIN,inhibition zone (IZ),Escherichia coli,31 mm
same,inhibition zone (IZ),[4]; Salmonella enterica subsp. enterica serovar Typhi,30 mm
CCCn1c(-c2ccc(-n3cncn3)cc2)nc2c(F)cc(F)cc21,Activity,[3],Non-toxic
same,inhibition zone (IZ),Escherichia coli,18 mm
same,inhibition zone (IZ),[4],19 mm
same,inhibition zone (IZ),Pseudomonas aeruginosa,23 mm
same,inhibition zone (IZ),Staphylococcus aureus,21 mm
same,MIC,[2],< 6.25 µg/mL
Fc1cc(F)c2nc(-c3ccc(-n4cncn4)cc3)n(Cc3cccc(Cl)c3)c2c1,Activity,[3],Non-toxic
same,inhibition zone (IZ),Escherichia coli,19 mm
same,growth inhibition (GI),[1],96%
same,inhibition zone (IZ),[4],18 mm
same,inhibition zone (IZ),Pseudomonas aeruginosa,22 mm
same,inhibition zone (IZ),Staphylococcus aureus,26 mm
same,MIC,[2],0.58 µg/mL
Cc1cccc(Cn2c(-c3ccc(-n4cncn4)cc3)nc3c(F)cc(F)cc32)c1,Activity,[3],Non-toxic
same,inhibition zone (IZ),Escherichia coli,18 mm
same,inhibition zone (IZ),[4],16 mm
same,inhibition zone (IZ),Pseudomonas aeruginosa,18 mm
same,inhibition zone (IZ),Staphylococcus aureus,21 mm
same,MIC,[2],< 6.25 µg/mL
Cc1ccc(S(=O)(=O)n2c(-c3ccc(-n4cncn4)cc3)nc3c(F)cc(F)cc32)cc1,Activity,[3],Non-toxic
same,inhibition zone (IZ),Escherichia coli,16 mm
same,inhibition zone (IZ),[4],16 mm
same,inhibition zone (IZ),Pseudomonas aeruginosa,12 mm
same,inhibition zone (IZ),Staphylococcus aureus,14 mm
same,MIC,[2],< 6.25 µg/mL
Fc1ccc(Cn2c(-c3ccc(-n4cncn4)cc3)nc3c(F)cc(F)cc32)cc1,Activity,[3],Non-toxic
same,inhibition zone (IZ),Escherichia coli,19 mm
same,growth inhibition (GI),[1],96%
same,inhibition zone (IZ),[4],21 mm
same,inhibition zone (IZ),Pseudomonas aeruginosa,23 mm
same,inhibition zone (IZ),Staphylococcus aureus,25 mm
same,MIC,[2],3.13 µg/mL
